Screening results (PubChem)
Sampled rows, rich in hits. Any-hit rate of the full collection: about 1.7%.
SR-BI DiI inh = inhibitors of SR-BI mediated HDL lipid uptake, primary screen, ldlA[mSR-BI] cells, fluorescence, single point. ldlA[mSR-BI] CHO cells, DiI-HDL uptake fluorescence, 3 h. AID 488896, 2010. hit rate 0.96% among 320,000. Scavenger receptor class B member 1 (Mus musculus), Q61009. inhibition, % at 12.5 µM;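 active = mean replicate inhibition of at least 70% and a set share of replicates each scoring 70 or more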;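 also: 0% = median of neutral control wells and 100% = median of positive control wells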
Target sequence (Q61009 whole entry, looked up): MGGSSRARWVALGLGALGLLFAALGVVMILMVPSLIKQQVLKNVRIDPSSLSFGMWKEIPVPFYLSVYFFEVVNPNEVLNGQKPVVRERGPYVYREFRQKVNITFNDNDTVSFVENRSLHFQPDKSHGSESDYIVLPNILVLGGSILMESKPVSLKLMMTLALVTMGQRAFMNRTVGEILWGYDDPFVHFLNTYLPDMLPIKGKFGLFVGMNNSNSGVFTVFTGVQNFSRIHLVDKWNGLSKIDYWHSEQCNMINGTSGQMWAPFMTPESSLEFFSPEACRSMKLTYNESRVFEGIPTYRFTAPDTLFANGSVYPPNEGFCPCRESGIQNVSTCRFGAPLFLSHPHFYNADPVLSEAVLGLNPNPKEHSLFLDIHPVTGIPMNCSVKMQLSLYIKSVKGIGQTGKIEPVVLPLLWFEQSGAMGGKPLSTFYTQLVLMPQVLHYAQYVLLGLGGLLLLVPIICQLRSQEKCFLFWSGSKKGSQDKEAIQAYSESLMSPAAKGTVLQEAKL
C2C12 statin = suppressors of statin myotoxicity in C2C12 myotubes, primary screen, cell-based, single point, plate reader. C2C12 myotubes + simvastatin, ATP luminescence, 48 h; scaled: DMSO 0, geranylgeraniol control 100. rescue of ATP level, % at 7.49 µM. hit rate 0.78% among 330,000;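 active = mean ATP rescue above about 67%, or every replicate alone reaching that limit, limit read from the data, passing the limit was not always enough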;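 also: myotubes were challenged with 10 µM simvastatin during compound exposure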
SR-BI uptake up = activators of SR-BI mediated DiI-HDL uptake, primary screen, ldlA[mSR-BI] CHO cells, DiI fluorescence. activation, % at 12.5 µM. hit rate 0.096% among 320,000. 3 h; 100 = double the neutral-control signal. AID 504775, 2011;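 active = mean replicate activation of at least 60% and every replicate at or above 60%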;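 also: 0% = median plate neutral-control signal and 100% = twice that signal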
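Material – SR-BI-overexpressing, LDLR-lacking CHO cells · Medium – BSA-supplemented, HEPES-buffered Ham's F12, pH 7.4 · Doses – single concentration · Times – compound with DiI-HDL co-incubation, 3 h at 37 °C · Measured by – bottom-read fluorescence, 550/595 nm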
Vif inh = HIV Vif self-association inhibitors, primary screen, imaging, HEK293T, single point; hit rate 0.35% among 340,000; AID 602346, 2012; inhibition, % at 7.49 µM; HEK293T cells, Vif self-association by quenched fluorescence, 24 h; in the data active = inhibition above about 50%, passing the limit was not always enough
* = called active by the depositor; . = no result given.

SMILES | SR-BI DiI inh | C2C12 statin | SR-BI uptake up | Vif inh
Cc1ccc(-c2csc(NC(=O)c3ccc(-c4ccccc4)cc3)n2)o1 | 36 | 89* | -36 | -11
C[C@@H]1CN([C@@H](C)CO)C(=O)c2cc(NC(=O)C3CCCCC3)ccc2O[C@H]1CN(C)Cc1ccncc1 | . | -2 | . | .
CN(CC(=O)NCCc1ccc(S(N)(=O)=O)cc1)S(=O)(=O)c1ccc(Br)s1 | . | 15 | . | 62*
O=C(CN1CCCCC1)Nc1ccc(C(F)(F)F)cc1Cl | 4 | 91* | -4 | 2
CC(=O)Nc1ccc(NC(=O)c2cc(=O)c3ccc(C)cc3o2)cc1 | 21 | -2 | -21 | -5
Cc1cc(C)n(CC(O)COc2cccc(OCC(O)Cn3nc(C)cc3C)c2)n1 (configuration not stated) | 53 | 91* | -53 | -3
O=C(CN1CCC(c2nc3ccccc3s2)CC1)NCc1ccccc1 | 42 | 113* | -42 | .
CCOc1cccc(/C=N/NC(=O)c2cc(-c3cccn3C)n[nH]2)c1O | 104* | 8 | -104 | 7
C[C@H]1CN([C@@H](C)CO)S(=O)(=O)c2ccc(-c3cccc(C#N)c3)cc2O[C@H]1CN(C)C | . | -11 | . | .
N#CC1CN(Cc2ccccc2)CN(Cc2ccccc2)C1 | 10 | . | -10 | 6
Cc1cccc(NC(=O)c2onc3c2CCCC3)c1C | . | 73* | . | -1
CC(C)CC#Cc1ccc2c(c1)O[C@H](CN(C)C(=O)Nc1ccccc1)[C@H](C)CN([C@H](C)CO)S2(=O)=O | . | 30 | . | .
Cc1ccc(N(C(=O)Cn2nnc3ccccc32)C(C(=O)NCc2ccco2)c2ccc(C)o2)cc1 (configuration not stated) | 8 | 130* | -8 | 6
C[C@@H]1CN([C@@H](C)CO)C(=O)c2cccc(NC(=O)c3nc4ccccc4s3)c2O[C@H]1CN(C)Cc1ccc(C(=O)Nc2ccccc2N)cc1 | . | 101* | . | .
CC(C)(C)C(=O)Nc1ccc(C(=O)N/N=C/c2ccccc2OC(=O)c2ccc(Cl)cc2)cc1 | 97* | . | -97 | -4
O=C(NC1CCCC1)N[C@H]1CC[C@@H](CC(=O)N2CCOCC2)O[C@H]1CO | . | 2 | . | .
O=C(Cc1cn2ccsc2n1)Nc1ccccc1Oc1ccccc1 | . | 101* | . | -8
COc1cccc(NC(=O)CSc2nnc(-c3cc(-c4ccccn4)nc4ccccc34)o2)c1 | . | 83* | . | -2
O=C(Cc1ccncc1)NCC[C@H]1CC[C@H](NC(=O)C2CCCCC2)[C@H](CO)O1 | . | 3 | . | .
Cc1ccc(NC(=O)c2cc(=O)c3ccccc3o2)cc1S(=O)(=O)N1CCCCC1 | 80* | . | -80 | -20
CN1CCN(C(=O)C[C@@H]2CC[C@@H]3[C@H](COC[C@H](O)CN3C(=O)C3CC3)O2)CC1 | . | 0 | . | .
COCC(=O)Nc1ccc2c(c1)OC[C@H](C)N(CCc1ccccc1)C[C@@H](C)[C@H](OC)CN(C)C2=O | . | -3 | . | .
CCOc1ccccc1NC(=O)c1ccccc1N(C)S(C)(=O)=O | -11 | 151* | 11 | 5
COc1ccc(F)cc1-c1cc(NC(C)=O)c2ncc(-c3cc(OC)c(OC)c(OC)c3)n2c1 | . | -25 | . | 68*
c1ccc2c(c1)nc(-c1ccncc1)n2CCNc1nc(CN2CCCCC2)cs1 | -22 | 88* | 22 | 20
SMILES | SR-BI DiI inh | C2C12 statin | SR-BI uptake up | Vif inh
O=C(C[C@@H]1CC[C@@H]2[C@H](COC[C@@H](O)CN2Cc2ccc(C(F)(F)F)cc2)O1)NCCc1ccccc1 | . | 34 | . | .
CCC(=O)N[C@@H]1C=C[C@H](CC(=O)NCc2ccccc2F)O[C@H]1CO | . | 1 | . | .
C[C@@H]1CN([C@@H](C)CO)C(=O)c2cc(NC(=O)NC3CCCCC3)ccc2O[C@@H](C)CCCCO[C@H]1CN(C)C(=O)c1ccccc1 | . | 85* | . | .
Cn1nc(-c2ccccc2F)c2cc(C(=O)Nc3ccc4c(c3)OCCO4)sc21 | 60 | -30 | -60 | -18
O=C(O)C[C@H]1CC[C@@H](NC(=O)c2ccccc2F)[C@H](CO)O1 | . | 1 | . | .
CCOC(=O)c1cc(NC(=O)C2C3C=CC(O3)C2C(=O)O)cc(C(=O)OCC)c1 (configuration not stated) | 5 | -3 | -5 | -6
